From PubChem
RGS4 pot = RGS4 potentiation or activation. B-score at 10 µM. HEK293 M3R/inducible RGS4, carbachol calcium flux Fluo4; hits give low values. hit rate 0.92% among 310,000;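 active means B-score of the integrated calcium signal more than 4 SD below the library mean, with starting fluorescence not abnormally high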;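 further: negative B-score means reduced calcium response which marks RGS4 activation or potentiation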
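Assay system: HEK293 FlpIn-TREx cells, stable M3R, doxycycline-inducible RGS4 / Probe or stimulus: carbachol, ECmax concentration / Times: overnight RGS4 induction, 30 min dye load 37 °C, 20 min compound RT / Signal: kinetic calcium fluorescence imaging with Fluo4-AM dye, 2 µM / Measure: Agonist-evoked peak-minus-minimum fluorescence over baseline, integrated ratio, B score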
MrgX1 antag = blocks BAM8-22 activation of human MrgX1 receptor; MRGX1-HEK293 calcium flux, Fluo-4, BAM8-22 antagonism; hits give low values; B-score at 10 µM; hit rate 1.3% among 310,000;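 active means calcium-response B-score plate-corrected more than 3 library SD below zero, starting fluorescence within 5 deviations, no agonist response on first addition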;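 further: peak minus trough fluorescence over baseline after final BAM8-22 challenge near maximal dose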
Target sequence (Q96LB2 whole entry, looked up): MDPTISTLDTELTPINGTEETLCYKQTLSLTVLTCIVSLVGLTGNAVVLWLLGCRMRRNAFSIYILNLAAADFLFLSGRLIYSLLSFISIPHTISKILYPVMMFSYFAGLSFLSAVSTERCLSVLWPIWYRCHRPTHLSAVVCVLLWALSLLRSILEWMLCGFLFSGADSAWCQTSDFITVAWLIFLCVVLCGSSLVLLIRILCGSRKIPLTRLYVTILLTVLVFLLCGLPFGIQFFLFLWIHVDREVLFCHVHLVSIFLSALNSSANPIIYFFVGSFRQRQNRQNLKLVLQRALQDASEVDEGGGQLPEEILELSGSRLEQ
RGS4 block = human RGS4 inhibition | P49798 | HEK293 M3R/RGS4 inducible, Fluo-4 calcium flux; hits give high values; triggered by carbachol at its EC20 | B-score at 10 µM | hit rate 0.45% among 310,000;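 active means B-score, a plate-corrected calcium signal, over three deviations above library mean, with baseline fluorescence within five deviations of library mean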;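 further: RGS4 expression induced by doxycycline in cells with stable M3 receptor; B-score is computed from the integrated fluorescence ratio over baseline after carbachol; higher B-score means a larger calcium signal and so more RGS4 inhibition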
Target sequence (P49798 whole entry, looked up): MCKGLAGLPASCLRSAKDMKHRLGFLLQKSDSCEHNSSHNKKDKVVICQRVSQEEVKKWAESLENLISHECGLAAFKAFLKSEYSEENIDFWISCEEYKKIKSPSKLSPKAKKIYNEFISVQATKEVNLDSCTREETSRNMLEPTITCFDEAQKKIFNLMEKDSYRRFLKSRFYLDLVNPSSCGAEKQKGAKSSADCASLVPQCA
MrgX1 ag = human MrgX1 receptor agonism, primary screen. MrgX1-HEK293 cells, Fluo-4 calcium fluorescence, agonist mode; hits give high values. B-score at 10 µM. hit rate 0.44% among 310,000. AID 588627;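 active means calcium response B-score plate-corrected fluorescence ratio at least 3 library SD, with starting fluorescence B-score inside 5 SD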
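Material: HEK293 cells stably expressing human MrgX1 receptor | Quantity: 15,000 cells per well | Times: Cells plated overnight, dye loaded 0.5 h 37 °C, 0.5 h room temperature | Measured by: Kinetic Fluo-4 NW fluorescence of intracellular calcium | Control set: Positive and negative controls per plate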
MrgX1 allo act = human MrgX1 positive allosteric modulation, primary screen; hit rate 0.63% among 310,000; B-score at 10 µM; MrgX1-HEK293, Fluo-4 calcium flux, FDSS; hits give high values;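 active means plate-corrected calcium response at least 3 library SD above typical, normal starting fluorescence, not activating the receptor alone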;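 further: compound read alongside a low EC10 to EC30 dose of BAM8-22 agonist; peak minus trough fluorescence over baseline measured at the second addition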
RGS4 activ val = RGS4 activation, validation assay. shares compounds with RGS4 pot. HEK293 M3R/RGS4 inducible, carbachol calcium flux Fluo4. inhibition, % at 10 µM. hit rate 89% among 1,100;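 active means inhibition above 3 SD of the buffer control wells, cut at about 41% in these data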;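 further: signal is the integrated peak-minus-minimum Fluo4 fluorescence over baseline ratio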
M3R Ca counter = activity in cells without induced RGS4 expression | shares compounds with RGS4 pot | HEK293 M3R non-induced RGS4, Fluo4 calcium flux; after carbachol challenge at its EC90 | inhibition, % at 10 µM | hit rate 82% among 1,100 | AID 602283;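 active means inhibition exceeding 3 SD of buffer-only control wells, cut at about 26% in these data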;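 further: percent drop in integrated peak-minus-baseline over baseline Fluo4 ratio after carbachol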
An asterisk follows results filed as active; i = inactive; / = no result given. This is a sample that favours compounds with a hit; in the whole collection about 3.5% have one here.

SMILES | RGS4 pot | MrgX1 antag | RGS4 block | MrgX1 ag | MrgX1 allo act | RGS4 activ val | M3R Ca counter
O=C1NC(=S)S/C1=C/c1ccc(N2CCOCC2)o1 | i | i | i | i | i | / | /
CCN(CC)S(=O)(=O)c1ccc(N2CCOCC2)c(NS(=O)(=O)c2cc(C(C)(C)C)ccc2C)c1 | i | i | i | i | i | / | /
CC1CCCN(CCOc2cccc(Oc3ccccc3)c2)C1 (configuration not stated) | -8.6* | i | i | i | i | 90* | 57*
Oc1c(Cl)cc(Cl)cc1C=Nc1ccccc1N1CCCC1 | i | i | i | i | i | / | /
Nc1nc(Cl)cc(N2CCCC2)n1 | i | i | i | i | i | / | /
O=C(/C=C/c1c(Cl)nc2ccccn12)N1CCN(c2ccccc2F)CC1 | i | i | i | i | i | / | /
CC(=O)C1=C(O)C(=O)N(c2ccc(Br)cn2)C1c1ccc(Br)cc1 (configuration not stated) | i | i | i | i | i | / | /
CCOc1ccc(Nc2nc(C)cc(C)c2C#N)cc1 | i | i | i | i | i | / | /
COC(=O)c1ccc(CN2CCN(C3CCCC3)C(CCO)C2)cc1 (configuration not stated) | -9.3* | i | i | i | i | 92* | 67*
CC(C)CC(NC(=O)c1ccc(Cl)cc1)C(=O)OCC(=O)c1ccc2c(c1)NC(=O)CO2 (configuration not stated) | -12* | i | i | i | i | 90* | 80*
O=C(NNC1=NCCCCC1)c1cccc([N+](=O)[O-])c1 | i | i | i | i | i | / | /
Cc1ccc(Cc2c(C)nc3nc(SCC(=O)NCCCN4CCCC4)nn3c2C)cc1 | -9.6* | i | i | i | i | 41* | 0
COc1ccc(-c2cc(C)no2)cc1S(=O)(=O)NCCCN1CCN(c2ccccc2)CC1 | i | i | i | i | i | / | /
O=Cc1cn(-c2ccccc2)nc1-c1ccccc1 | i | i | i | i | i | / | /
CCOC(=O)N1CCN(C(=O)c2c[nH]c3ccc(S(=O)(=O)N(C)c4ccccc4C)cc3c2=O)CC1 | i | i | i | i | i | / | /
COc1cccc(/C=N/n2c(N)nc3ccccc32)c1OC | i | i | i | i | i | / | /
Cc1ccc(C(=O)NC(=S)Nc2ccc(CN3CCCCC3)cc2)c(C)c1 | -7.6* | i | i | i | i | 82* | 84*
COCCOC(=O)C1=C(C)OC(N)=C(C#N)C1c1ccco1 (configuration not stated) | i | i | i | i | i | / | /
COC(=O)CC1C(=O)NCCN1C(=O)Nc1ccc(Cl)cc1 (configuration not stated) | i | i | i | i | i | / | /
Cc1ccc(C(=O)N(CCc2ccccc2)Cc2ccccc2)cc1S(=O)(=O)N1CCCCC1 | -8.5* | i | i | i | i | 91* | 50*
Cn1c(CNC(=O)C2CCCCC2)cc2ccccc21 | i | i | i | i | i | / | /
O=C(CCS(=O)(=O)Cc1ccccc1)Nc1nc2c(s1)CCCC2 | -11* | i | i | i | i | 0 | 0
COc1ccc(CCC(C)NC2C3CC4CC(C3)CC2C4)cc1 (configuration not stated) | -8.8* | / | i | / | / | 92* | 87*
COC(=O)c1ccc(CNC(=O)CSc2nc3sc(C)c(C)c3c(=O)n2C)o1 | -8.2* | i | i | i | i | 50* | 0
COc1ccc(OC)c(/C=C/c2nc3ccccc3[nH]c2=O)c1 | -7.7* | i | i | i | i | 60* | 44*
SMILES | RGS4 pot | MrgX1 antag | RGS4 block | MrgX1 ag | MrgX1 allo act | RGS4 activ val | M3R Ca counter
N#Cc1cc2c(nc1SCc1ccccc1)CCCCC2 | -9.8* | i | i | i | i | 82* | 84*
O=C(c1ccc(Cl)c(Cl)c1)N1CCN(c2ccccn2)CC1 | i | i | i | i | i | / | /
COc1cccc2cc(C(=O)NCCN3CCOCC3)oc12 | i | i | i | i | i | / | /
CCn1c(C)c(C)c2cc(C(=O)Nc3cccc(Cl)c3)ccc21 | -7.7* | i | i | i | i | 61* | 0
COC(=O)c1ccccc1NC(=O)c1cn(-c2ccc(C)c(C)c2)c(=O)c2ccccc12 | -11* | i | i | i | i | 76* | 84*
CCn1cc(CN2CCC(n3nccc3NC(=O)c3ccc(OC)cc3)CC2)cn1 | -7.7* | i | i | i | i | 66* | 84*
CCCC(O)(CCN1CCOCC1)c1ccc(Br)cc1 (configuration not stated) | -9* | i | i | i | i | 91* | 78*
CCC1(C)Cc2ccccc2-c2nc(NCCCO)n(C)c(=O)c21 (configuration not stated) | i | i | i | i | i | / | /
CC(=O)N1c2ccccc2C(C)CC12CCCCC2 (configuration not stated) | -7.8* | i | i | i | i | 86* | 37*
CCOC(=O)c1c(NC(C)=O)sc2c(OCCN(CC)CC)c(Br)ccc12 | -10* | i | i | i | i | 90* | 39*
CC(C)(C)OC(=O)NC(CNCc1ccccc1)Cc1ccccc1 (configuration not stated) | i | i | i | i | i | / | /
COc1ccc(C(=O)Nc2ccccc2N2CCN(C(=O)c3ccccc3)CC2)cc1Br | -9.4* | i | i | i | i | 64* | 26*
Fc1ccc(-n2nnnc2-c2cnc(-c3cccs3)nc2C(F)(F)F)cc1 | -9.7* | i | i | i | i | 74* | 44*
CCOC(=O)C1=C(CN2CCN(C(=O)c3ccco3)CC2)NC(=O)NC1c1ccc(Cl)cc1 (configuration not stated) | i | i | i | i | i | / | /
O=C(NNC(=O)C1[C@H]2CCCC[C@@H]12)Nc1cccc2ccccc12 (some centres not stated) | i | i | i | i | i | / | /
COc1nc(SC)nc(Cl)c1Cc1ccc(OC(C)C)cc1 | i | i | i | i | i | / | /
Cc1cc(C)c2nc3nc(C)c(C)cc3c(N)c2c1 | -9.3* | / | i | / | / | 90* | 65*
O=C(NCc1ccccc1)c1ccc(C2SCC(=O)N2Cc2ccccc2)cc1 (configuration not stated) | -7.9* | i | i | i | i | 88* | 55*
COC(=O)C1CCN(c2nc3ccccc3nc2C(C#N)C(=O)OCC(C)C)CC1 (configuration not stated) | -7.9* | i | i | i | i | 91* | 75*
